{"data": "Measurements pooled from the literature", "CDK17": "Cyclin-dependent kinase 17 (CDK17, Homo sapiens, UniProt Q00537)", "CDK17 with cyclin Y": "Cyclin-dependent kinase 17, with cyclin Y (CDK17, Homo sapiens, UniProt Q00537)", "note": "Each line is one published result; the experiments were not run side by side."}
{"Compound": "Cn1c2c(Cl)c(Cl)ccc2c2cc[nH]c(=O)c21", "target": "CDK17", "assay": "thermal stability, DSF", "setting": "10 µM", "measurement": "ΔTm", "value": "-0.4 °C"}
{"Compound": "CCCOc1ccc([C@H]2[C@H](C(=O)O)[C@@H](c3ccc4c(c3)OCO4)CN2CC(=O)Nc2c(CC)cccc2CC)cc1", "target": "CDK17", "assay": "cell-free assay, competition with immobilised ligand", "setting": "1 µM", "measurement": "remaining binding", "value": "91%"}
{"Compound": "Cn1c2c(c3ccccc31)C(C#N)C(C)(C)NC2=O (stereo not shown)", "target": "CDK17", "assay": "thermal stability, DSF", "setting": "10 µM", "measurement": "ΔTm", "value": "0 °C"}
{"Compound": "CCCCNc1ncc2c(-c3ccc(F)cc3)nn(C[C@H]3CC[C@H](N)CC3)c2n1", "target": "CDK17", "assay": "target engagement in cells, inhibitor, chemoproteomics", "setting": "20 mM", "measurement": "inhibition", "value": "41.7%"}
{"Compound": "Cc1ccc(C(=O)NCc2ccsc2)cc1C#Cc1cn(C(C)C)c2ncnc(N)c12", "target": "CDK17 with cyclin Y", "assay": "enzyme activity, inhibitor", "setting": "1 µM", "measurement": "activity vs control", "value": "104%"}
{"Compound": "O=C(Nc1cnn(-c2csc(C(=O)NC3COC3)c2)c1)Nc1ccccc1Cl", "target": "CDK17 with cyclin Y", "assay": "enzyme activity, inhibitor", "setting": "5 µM", "measurement": "remaining activity", "value": "106%"}
{"Compound": "O=C(Nc1cnc(Oc2ccc(F)cc2)nc1)N1CCc2ncccc2[C@@H]1c1ccc(F)cc1", "target": "CDK17", "assay": "cell-free assay, competition with immobilised ligand", "setting": "1 µM", "measurement": "remaining binding", "value": "97%"}
{"Compound": "Nc1ncnc2occ(-c3ccc(NC(=O)Nc4cc(C(F)(F)F)ccc4F)cc3)c12", "target": "CDK17", "assay": "cell-free assay, inhibitor", "setting": "20 µM", "measurement": "remaining signal", "value": "0.4%"}
{"Compound": "COc1cccc2c(NCc3ccccc3)nc(-n3c(N)nc4ccccc43)nc12", "target": "CDK17", "assay": "target engagement in cells, inhibitor, chemoproteomics", "setting": "20 mM", "measurement": "inhibition", "value": "-40.2%"}
{"Compound": "O=C(N[C@H]1CCCCC/C=C\\C2C[C@@]2(C(=O)O)NC(=O)[C@@H]2C[C@@H](Oc3ccncc3)CN2C1=O)OC1CCCC1 (stereo partly shown)", "target": "CDK17", "assay": "binding, competition with immobilised ligand", "setting": "1 µM", "measurement": "remaining binding", "value": "89%"}
{"Compound": "Cn1c2c(c3ccc(Cl)c(Cl)c31)C(C#N)C(C)(C)NC2=O (stereo not shown)", "target": "CDK17", "assay": "thermal stability, DSF", "setting": "10 µM", "measurement": "ΔTm", "value": "1.1 °C"}
{"Compound": "COc1ccc2cc(OCC3(C(=O)O)CN(C(=O)c4ccc(F)cc4)C3)ccc2c1", "target": "CDK17", "assay": "cell-free assay, competition with immobilised ligand", "setting": "1 µM", "measurement": "remaining binding", "value": "100%"}
{"Compound": "CN(CCCC(F)(F)F)c1nccc(-c2cnn3ncccc23)n1", "target": "CDK17", "assay": "binding", "setting": "1 µM", "measurement": "remaining binding", "value": "90%"}
